Source: PubChem
Dynein cargo inh = inhibitors of GR-EGFP nuclear translocation, primary screen, dynein cargo transport inhibitor project, imaging, high-content, 3617.4 mouse cells | test concentration mostly 20 µM; stimulated with dexamethasone, 1 µM; stronger effect = lower value | 0.47% of 220,000 active | AID 1381, 2008 | z-score, hits read low;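 active means plate z-score of nuclear minus cytoplasmic receptor signal below a set negative limit, without overly bright fluorescence or cell loss, cut at about -3.5 in these data, passing the limit was not always enough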;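 further: z-score of nuclear minus cytoplasmic ring GR-EGFP intensity difference per well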
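Also added – dexamethasone, 1.0 µM final · Buffer or medium – tet-free, stripped-serum medium · Schedule – induction 48 h, compound 1 h, agonist 30 min · Detection – formaldehyde fixation, Hoechst nuclear stain, 10x automated fluorescence imaging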
Furin inhibitor = human furin inhibitors, primary screen, biochemical, fluorescence intensity; 0.061% of 220,000 active; AID 463115, 2010; inhibition, % at 20 µM or 30 µM; purified furin, fluorogenic substrate cleavage; in the data active means inhibition above about 25%
Target sequence (P09958 108-714 limits assumed): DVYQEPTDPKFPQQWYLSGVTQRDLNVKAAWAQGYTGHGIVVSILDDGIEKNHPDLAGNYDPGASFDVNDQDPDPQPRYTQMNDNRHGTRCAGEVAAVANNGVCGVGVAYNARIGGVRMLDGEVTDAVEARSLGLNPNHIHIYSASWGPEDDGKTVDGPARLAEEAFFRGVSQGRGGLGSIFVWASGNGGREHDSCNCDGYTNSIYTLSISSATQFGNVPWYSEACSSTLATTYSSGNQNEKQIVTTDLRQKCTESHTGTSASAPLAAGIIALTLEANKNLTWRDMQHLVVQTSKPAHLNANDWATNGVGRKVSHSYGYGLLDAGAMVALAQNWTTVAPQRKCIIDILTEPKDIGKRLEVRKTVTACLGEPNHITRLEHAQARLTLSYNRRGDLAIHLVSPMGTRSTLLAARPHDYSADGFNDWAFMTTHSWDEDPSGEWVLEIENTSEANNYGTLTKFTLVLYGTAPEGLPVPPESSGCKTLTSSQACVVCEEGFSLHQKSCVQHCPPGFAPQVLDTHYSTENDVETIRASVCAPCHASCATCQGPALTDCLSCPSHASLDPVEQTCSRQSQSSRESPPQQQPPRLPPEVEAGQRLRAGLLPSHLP
Insulin prom inh = inhibitors of insulin promoter-driven GFP, primary screen, imaging, TRM-6 cells, eGFP reporter, cell count | 0.9% of 130,000 active | reporter expression induced with tamoxifen | inhibition, % at 2 µM;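 active means inhibition above the mean plus 3 SD, with well images judged a real hit on visual review, cut at about 60% in these data, passing the limit was not always enough; inconclusive means inhibition over the cutoff but images rejected on review; inactive means inhibition not above the cutoff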
HSV augment = enhancers of HSV replication in host cells, fold increase, host cell viability | HSV replication augmentation in cells | maximum fold increase | 0.005% of 220,000 active | AID 1956, 2009; in the data active means maximum fold increase above about 1.5; inconclusive means no clear call, values can overlap the other calls; tested in PC3 cells
Autophagy HCS = autophagy modulators in MEF cells, primary screen, imaging, high-content, MEF GFP-LC3. 0.98% of 190,000 active. MEF GFP-LC3 puncta imaging; test concentration mostly 10 µM. calls only at 10 µM (by protocol);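 active means percentage of spot-positive cells more than 3 SD above its plate mean, without a fluorescence outlier flag or 80% toxicity; inconclusive means no clear call, values can overlap the other calls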
Insulin prom up = insulin promoter activators in MIN6 cells, imaging, high-content screening, mouse beta cells. 0.3% of 190,000 active. AID 1625, 2009. z-score at 5 µM. MIN6 insulin promoter-GFP reporter; stronger effect = higher value;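 active means z-score above 3 at 5 µM with at least 500 cells counted in the well; inconclusive means wells under 500 cells, flagged as cytotoxic or low count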
A number is an active result; i = inactive; ? = inconclusive; nt = no result given; + = active, no number. This is a sample that favours compounds with a hit; in the whole collection about 2% have one here.

SMILES	Dynein cargo inh	Furin inhibitor	Insulin prom inh	HSV augment	Autophagy HCS	Insulin prom up
O=C(CSc1nc2ccccc2[nH]1)Nc1c(F)cccc1F	i	i	88.6	i	i	i
CC(C)C(=O)Nc1ccc([N+](=O)[O-])c(C(F)(F)F)c1	i	i	86.7	i	i	i
COC(=O)c1cc(=O)n(Cc2ccco2)c(=Nc2ccc(F)cc2)s1	-4.64	i	nt	i	i	i
CC(=O)NC(Cc1ccccc1C)C(=O)NC1CCN(C(=O)c2ccc(C)cc2)CC1 (stereo not given)	i	i	i	i	+	i
COc1cccc2c1OC1(C)CC2/C(=C(\C)O)C(=O)N1 (stereo not given)	i	i	90.9	i	i	i
CCC(CC)NCc1ccc2c(c1)c1ccccc1n2CC	i	i	i	i	i	i
COc1ccccc1C(CCN(Cc1ccccc1)C(C)=O)c1ccco1 (stereo not given)	i	i	nt	i	nt	i
Cc1cccc(N/N=C(\C#N)S(=O)(=O)C(C)(C)C)c1	i	i	91	i	i	i
N=c1c(-c2nc3ccccc3[nH]2)cc(C(=O)c2ccco2)nn1-c1ccccc1	i	i	i	i	i	i
O=C1COc2ccc(N3C(=O)C=CC3=O)cc2N1	-4.02	i	nt	i	i	i
Cc1ccc(O)c(CO)n1	i	i	nt	i	nt	i
Cc1ccc(C(C(=O)NCc2ccco2)N(C(=O)CNC(=O)c2cccs2)c2c(C)cc(C)cc2C)cc1 (stereo not given)	i	i	i	i	+	i
Fc1ccccc1CSCc1nc2ccccc2[nH]1	i	i	nt	i	+	i
Fc1cccc(F)c1CSc1nc2ccccc2[nH]1	i	i	75.3	i	i	i
CCOC(=O)CC1C(=O)NCCN1S(=O)(=O)c1ccc(Cl)cc1Cl (stereo not given)	i	i	i	i	i	3.3
CCn1c2ccccc2c2cc(CNCc3ccc(OC)cc3OC)ccc21	i	i	nt	i	+	i
CC(C)(C)C(=O)Cn1c(=N)n(Cc2ccccc2)c2ccccc21	i	i	nt	i	i	i
CC12CCC(C(=O)N(CSC(=S)N/N=C\c3ccccc3Cl)C1=O)C2(C)C (stereo not given)	i	i	i	i	i	nt
Cc1sc(/N=C/c2c(O)ccc3ccccc23)c(C#N)c1C	i	i	nt	nt	+	nt
CC(=O)N1CCN(CC(=O)Nc2cc([N+](=O)[O-])ccc2Cl)CC1	i	i	nt	i	i	i
CCCCCCN1C=CC=C/C1=C/C=C(C#N)C#N	i	30.0	i	?	i	i
CCOc1ccc(N2C(=O)C(=O)/C(=C(/O)c3ccccc3)C2c2ccccc2[N+](=O)[O-])cc1 (stereo not given)	i	i	nt	i	nt	i
O=C(O)c1ccc(C(=O)C(=O)c2ccccc2)cc1	i	i	nt	i	nt	i
CC1CCCC(NC(=O)COC(=O)c2ccccc2[N+](=O)[O-])C1C (stereo not given)	i	i	nt	i	+	i
CC(C)c1ccc(S(=O)(=O)/N=C2/C=C(Sc3ncn[nH]3)C(=O)c3ccccc32)cc1	-5.3	i	i	i	i	i
SMILES	Dynein cargo inh	Furin inhibitor	Insulin prom inh	HSV augment	Autophagy HCS	Insulin prom up
O=C(COC(=O)/C=C/c1cccs1)NC1CC1	i	i	nt	i	i	i
CCCCN(CCCC)C(=O)c1cc(Cl)ccc1[N+](=O)[O-]	i	i	i	i	i	i
CCCc1cc(NCCCCO)n2c(nc3ccccc32)c1C#N	i	i	79	i	i	i
COc1cc2c(cc1NC(=O)Cc1ccc(C)cc1)oc1ccccc12	i	i	i	i	i	nt
Cc1[nH]c2ccccc2c1/C=N/Nc1cccc(C(=O)O)c1	i	i	nt	i	nt	i
COc1ccc(/C=N/NC(=O)Cc2cc(OC)c(OC)cc2[N+](=O)[O-])cc1	i	i	nt	i	i	nt
Cc1c(Cl)c([N+](=O)[O-])nn1CC(=O)NC(C)C1CC2CCC1C2 (stereo not given)	i	i	i	i	i	i
O=C(Nc1ccccc1)Nc1ncc([N+](=O)[O-])s1	i	i	i	i	+	i
O=S(=O)(c1ccc(Cl)cc1)N1CCC(N2CCOCC2)CC1	i	i	nt	i	i	i
CCOc1cccc(C(=O)Nc2cccc(-c3nnc(-c4ccccc4)o3)c2)c1	i	i	i	i	i	i
CCOc1nc(CC)nc(NC(=O)NS(=O)(=O)c2ccccc2Cl)n1	i	i	nt	i	i	i
CC(C)N(Cc1ccccc1)C(=O)CSc1nccn1C	i	i	i	i	+	i
O=c1[nH]c(/C=C2\C=Nc3ccccc32)c(O)n1Cc1ccccc1F	i	i	nt	i	+	i
COc1ccc(C(=O)Oc2ccc3c(c2)OCO3)cc1OC	i	i	nt	i	i	i
CCN(CC)c1ccc2cc(C#N)c(=O)oc2c1	i	i	i	?	i	4.2
COc1ccc(CCC(=O)Nc2ccc(Cl)c(S(=O)(=O)N3CCCC3)c2)cc1	i	i	nt	i	nt	i
CC1=C([N+](=O)[O-])C(c2ccccc2C(F)(F)F)NC(=O)N1C (stereo not given)	i	i	nt	i	nt	i
COc1cc2[nH]c(=O)n(Cc3ccc(C(=O)NC4CCCC4)cc3)c(=O)c2cc1OC	i	i	i	i	i	nt
OC(COC(c1ccc(Cl)cc1)c1ccc(Cl)cc1)CN1CCCC1 (stereo not given)	i	i	i	i	+	i
Nc1cc(=O)[nH]c(N2CCN(c3ccccc3)CC2)n1	i	i	nt	i	+	i
Cc1cc(NC(=O)c2ccc(S(=O)(=O)N3CCCC3)cc2)nc2c1c(=O)oc1ccccc12	i	i	i	i	+	nt
CCCNc1c(F)c(F)c2c(C)c3ccccc3nc2c1F	i	i	i	i	+	nt
CCCCN1C(=O)Cc2c1nc(N)c1c(N)nc(N(CCC)CCC)c(C#N)c21	i	i	nt	nt	+	i
COc1cc2c(cc1NC(=O)CN1CCN(S(=O)(=O)c3ccccc3F)CC1)oc1ccccc12	i	i	i	i	i	3.63
NS(=O)(=O)c1ccc(NC(=S)Nc2ccc(C(=O)N3CCCCC3)cc2)cc1	i	i	nt	i	i	nt
SMILES	Dynein cargo inh	Furin inhibitor	Insulin prom inh	HSV augment	Autophagy HCS	Insulin prom up
COc1ccc2c(c1OC)C(=O)N(c1ccc(C)cc1)C2	i	i	nt	i	nt	i
COc1ccc(-n2c(SCC3OCCO3)nc3c(sc(=S)n3-c3ccccc3)c2=O)cc1OC	i	i	i	i	i	i
O=[N+]([O-])c1ccc(Sc2nc3ccccc3o2)c([N+](=O)[O-])c1	i	i	i	i	i	i
O=c1[nH]c(CN2CCN(Cc3ccc4c(c3)OCO4)CC2)nc2sc3c(c12)CCC3	nt	nt	nt	nt	nt	3.5
Cn1c(O)c(N=NC(=O)Cn2c(C(F)(F)F)nc3ccccc32)c2ccccc21	i	i	nt	i	i	i
CCCN1C/C(=C/c2cccc([N+](=O)[O-])c2)C(=O)/C(=C/c2cccc([N+](=O)[O-])c2)C1	-6.3	i	nt	i	+	i
Cc1cc(NCCN2CCOCC2)n2nc(C)c(-c3ccccc3)c2n1	i	i	i	i	i	i
Cc1ccc(C)c(N2CCN(CCCNC(=O)Cn3cccc3C(=O)c3ccccc3C)CC2)c1	i	i	i	i	+	i
